Experimental data: ChEMBL document CHEMBL1140683, “N-4-Pyrimidinyl-1H-indazol-4-amine inhibitors of Lck: indazoles as phenol isosteres with improved pharmacokinetics” (Bioorg Med Chem Lett, 2007)

Assays:
[1] = biological target: Proto-oncogene tyrosine-protein kinase LCK (Mus musculus, UniProt P06240); test: Inhibition of murine Lck by TR-FRET assay
[2] = biological target: Tyrosine-protein kinase BTK (Homo sapiens, UniProt Q06187); test: Inhibition of Btk
[3] = biological target: T1, Tyrosine-protein kinase TXK (Homo sapiens, UniProt P42681); test: Inhibition of Txk
T1 sequence (P42681 whole entry): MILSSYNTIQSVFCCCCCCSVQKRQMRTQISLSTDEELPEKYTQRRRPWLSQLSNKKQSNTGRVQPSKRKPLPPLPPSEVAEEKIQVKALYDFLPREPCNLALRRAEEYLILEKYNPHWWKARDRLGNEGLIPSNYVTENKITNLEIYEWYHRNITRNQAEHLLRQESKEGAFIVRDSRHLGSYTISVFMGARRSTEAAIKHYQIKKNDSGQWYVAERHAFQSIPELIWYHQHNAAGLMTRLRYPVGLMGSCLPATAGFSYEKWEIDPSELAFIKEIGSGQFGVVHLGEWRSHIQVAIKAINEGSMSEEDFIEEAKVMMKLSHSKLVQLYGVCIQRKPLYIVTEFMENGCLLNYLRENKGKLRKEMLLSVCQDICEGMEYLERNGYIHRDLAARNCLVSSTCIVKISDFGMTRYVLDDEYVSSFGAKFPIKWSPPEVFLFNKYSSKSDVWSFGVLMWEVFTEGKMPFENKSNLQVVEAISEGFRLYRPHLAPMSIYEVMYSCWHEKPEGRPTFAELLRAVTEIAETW

[4] = biological target: Tyrosine-protein kinase Lyn (Homo sapiens, UniProt P07948); test: Inhibition of Lyn
[5] = biological target: Tyrosine-protein kinase SYK (Homo sapiens, UniProt P43405)
[6] = Oral bioavailability in BALB/c mouse at 1 mg/kg, po; assay type: ADME, organism-based; details: in vivo
Outline: (§1)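 Blood sampled over 8 h. Plasma protein-precipitated with acetonitrile, dried under nitrogen, reconstituted in 10:90 acetonitrile:water. Quantified by LC-MS/MS on an ODS3 column with a 0.1% formic acid water/acetonitrile gradient.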

[7] = Volume of distribution at steady state in BALB/c mouse at 1 mg/kg, iv; assay type: ADME, organism-based; parameters: dose 1 mg/kg, route intravenous; details: in vivo, read-out: Vdss; outline: as §1
[8] = Half life in BALB/c mouse at 1 mg/kg, iv; assay type: ADME, organism-based; parameters: dose 1 mg/kg, route intravenous; details: in vivo; outline: as §1
[9] = AUC (0 to t) in BALB/c mouse at 1 mg/kg, iv; assay type: ADME, organism-based; parameters: dose 1 mg/kg, route intravenous; details: plasma; outline: as §1
[10] = Plasma clearance in BALB/c mouse at 1 mg/kg, iv; assay type: ADME, organism-based; parameters: dose 1 mg/kg, route intravenous; outline: as §1
[11] = AUC (0 to t) in BALB/c mouse at 1 mg/kg, po; assay type: ADME, organism-based; parameters: dose 1 mg/kg, route oral; details: plasma; outline: as §1
[12] = biological target: Tyrosine-protein kinase Lck (Homo sapiens, UniProt P06239); test: Inhibition of human Lck by TR-FRET assay
[13] = Half life in BALB/c mouse at 2.5 mg/kg, iv; assay type: ADME, organism-based; parameters: dose 2.5 mg/kg, route intravenous; details: in vivo; outline: as §1
[14] = Oral bioavailability in BALB/c mouse at 10 mg/kg, po; assay type: ADME, organism-based; details: in vivo; outline: as §1
[15] = Plasma clearance in BALB/c mouse at 2.5 mg/kg, iv; assay type: ADME, organism-based; parameters: dose 2.5 mg/kg, route intravenous; outline: as §1
[16] = AUC (0 to t) in BALB/c mouse at 10 mg/kg, po; assay type: ADME, organism-based; parameters: dose 10 mg/kg, route oral; details: plasma; outline: as §1
[17] = Volume of distribution at steady state in BALB/c mouse at 2.5 mg/kg, iv; assay type: ADME, organism-based; parameters: dose 2.5 mg/kg, route intravenous; details: in vivo, read-out: Vdss; outline: as §1
[18] = AUC (0 to t) in BALB/c mouse at 2.5 mg/kg, iv; assay type: ADME, organism-based; parameters: dose 2.5 mg/kg, route intravenous; details: plasma; outline: as §1

Chain of Proto-oncogene tyrosine-protein kinase LCK (P06240 whole entry): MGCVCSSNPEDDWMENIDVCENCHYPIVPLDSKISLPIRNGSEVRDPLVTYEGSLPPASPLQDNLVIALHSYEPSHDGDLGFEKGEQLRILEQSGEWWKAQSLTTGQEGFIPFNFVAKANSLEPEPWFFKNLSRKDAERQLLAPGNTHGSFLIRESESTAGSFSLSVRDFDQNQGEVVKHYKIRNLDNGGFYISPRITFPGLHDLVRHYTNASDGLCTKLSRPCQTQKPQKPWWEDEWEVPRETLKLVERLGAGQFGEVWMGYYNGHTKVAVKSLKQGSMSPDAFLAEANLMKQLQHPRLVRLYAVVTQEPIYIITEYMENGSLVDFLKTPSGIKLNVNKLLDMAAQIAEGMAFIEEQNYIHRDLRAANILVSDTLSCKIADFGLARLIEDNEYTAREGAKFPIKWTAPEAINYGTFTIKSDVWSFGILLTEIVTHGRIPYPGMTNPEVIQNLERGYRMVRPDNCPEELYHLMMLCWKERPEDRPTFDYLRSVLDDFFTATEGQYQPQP
Chain of Tyrosine-protein kinase Lyn (P07948 whole entry): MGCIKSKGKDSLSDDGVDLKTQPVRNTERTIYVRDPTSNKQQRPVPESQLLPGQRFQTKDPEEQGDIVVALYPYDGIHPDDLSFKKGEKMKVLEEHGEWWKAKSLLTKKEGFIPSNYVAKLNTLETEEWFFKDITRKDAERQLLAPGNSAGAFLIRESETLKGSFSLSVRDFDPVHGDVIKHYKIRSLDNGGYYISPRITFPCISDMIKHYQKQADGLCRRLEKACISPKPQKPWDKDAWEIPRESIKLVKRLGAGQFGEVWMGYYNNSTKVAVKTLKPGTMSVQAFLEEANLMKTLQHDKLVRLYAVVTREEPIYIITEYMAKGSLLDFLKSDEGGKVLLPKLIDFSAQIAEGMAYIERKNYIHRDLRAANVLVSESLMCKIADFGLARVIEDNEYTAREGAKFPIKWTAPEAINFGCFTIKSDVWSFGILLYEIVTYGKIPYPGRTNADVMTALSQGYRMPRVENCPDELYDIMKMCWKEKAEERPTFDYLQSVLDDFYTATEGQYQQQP
Chain of Tyrosine-protein kinase BTK (Q06187 whole entry): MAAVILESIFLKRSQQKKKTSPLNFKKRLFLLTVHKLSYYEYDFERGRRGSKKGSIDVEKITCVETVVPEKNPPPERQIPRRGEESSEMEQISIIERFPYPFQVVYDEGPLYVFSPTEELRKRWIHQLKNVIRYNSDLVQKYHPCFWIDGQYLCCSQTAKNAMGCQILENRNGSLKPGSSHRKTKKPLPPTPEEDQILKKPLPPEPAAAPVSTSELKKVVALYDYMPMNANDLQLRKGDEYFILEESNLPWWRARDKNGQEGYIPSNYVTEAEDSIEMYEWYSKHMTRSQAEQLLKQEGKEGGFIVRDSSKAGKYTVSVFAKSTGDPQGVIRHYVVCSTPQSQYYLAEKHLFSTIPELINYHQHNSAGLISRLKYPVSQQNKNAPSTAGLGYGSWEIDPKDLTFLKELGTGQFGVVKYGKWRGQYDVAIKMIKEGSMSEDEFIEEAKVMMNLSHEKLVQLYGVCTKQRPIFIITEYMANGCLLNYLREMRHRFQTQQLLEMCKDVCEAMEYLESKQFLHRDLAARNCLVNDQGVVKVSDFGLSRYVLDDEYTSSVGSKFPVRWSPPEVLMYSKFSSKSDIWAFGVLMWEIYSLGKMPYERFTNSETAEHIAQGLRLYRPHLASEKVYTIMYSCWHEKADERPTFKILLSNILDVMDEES
Chain of Tyrosine-protein kinase Lck (P06239 whole entry): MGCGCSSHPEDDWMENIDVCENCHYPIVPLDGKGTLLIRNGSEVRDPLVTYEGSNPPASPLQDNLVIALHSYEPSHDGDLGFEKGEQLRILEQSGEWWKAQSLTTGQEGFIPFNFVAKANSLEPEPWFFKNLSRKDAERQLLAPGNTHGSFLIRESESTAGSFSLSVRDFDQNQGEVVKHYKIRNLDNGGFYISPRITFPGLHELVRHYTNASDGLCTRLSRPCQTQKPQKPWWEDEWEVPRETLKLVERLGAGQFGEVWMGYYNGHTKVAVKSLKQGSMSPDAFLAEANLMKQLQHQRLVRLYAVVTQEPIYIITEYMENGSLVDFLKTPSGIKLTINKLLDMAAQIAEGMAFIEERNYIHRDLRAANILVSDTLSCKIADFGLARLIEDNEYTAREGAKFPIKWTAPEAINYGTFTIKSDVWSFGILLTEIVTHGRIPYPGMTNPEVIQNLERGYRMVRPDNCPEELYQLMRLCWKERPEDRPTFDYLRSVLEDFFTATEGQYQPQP

Work on `NS(=O)(=O)c1cccc(Nc2nccc(Nc3ccc(F)cc3F)n2)c1` yielded an IC50 [1] of 350 nM.

For `Cc1ccc2[nH]ncc2c1Nc1ccnc(Nc2cccc(C(N)=O)c2)n1`, the IC50 [2] was 97 nM, the IC50 [3] was 28 nM and the IC50 [1] was 12 nM. The IC50 [4] was 40 nM and the IC50 [5] was 220 nM.

Molecule `Cc1ccc(C(N)=O)cc1Nc1ccnc(Nc2cccc(C(N)=O)c2)n1` has an IC50 [1] of 1300 nM.

In the case of `Cc1ccccc1Nc1ccnc(Nc2cccc(C(N)=O)c2)n1`, the IC50 [1] is reported as 89 nM.

`Cc1ccc(N)cc1Nc1ccnc(Nc2cccc(C(N)=O)c2)n1` gave an IC50 [1] of 97 nM.

In the case of `NS(=O)(=O)c1cccc(Nc2nccc(Nc3cccc4[nH]ncc34)n2)c1`, the IC50 [1] is reported as 33 nM.

Work on `Cn1ncc2c(Nc3ccnc(Nc4cccc(C(N)=O)c4)n3)cccc21` yielded an IC50 [1] of 1600 nM.

Work on `COc1ccc(C)c(Nc2ccnc(Nc3cccc(S(N)(=O)=O)c3)n2)c1` yielded an IC50 [1] of 54 nM.

With `Cc1nc2c(Nc3ccnc(Nc4cccc(C(N)=O)c4)n3)cccc2[nH]1` the IC50 [1] was 5600 nM.

`NC(=O)c1cccc(Nc2nccc(Nc3ccc4nn[nH]c4c3)n2)c1` showed an IC50 [1] of 4400 nM.

`Cc1ccc(CN)cc1Nc1ccnc(Nc2cccc(C(N)=O)c2)n1` gave an IC50 [1] of 3400 nM.

For `NC(=O)c1cccc(Nc2nccc(Nc3cccc4[nH]ncc34)n2)c1` [GW782612X], the IC50 [1] was 100 nM.

Molecule `Cn1cnc2cc(Nc3ccnc(Nc4cccc(C(N)=O)c4)n3)ccc21` has an IC50 [1] of 1800 nM.

`Cc1cc(Nc2ccnc(Nc3cccc(C(N)=O)c3)n2)c2cn[nH]c2c1` gave an IC50 [1] of 520 nM.

For `Cn1cnc2ccc(Nc3ccnc(Nc4cccc(C(N)=O)c4)n3)cc21`, the IC50 [1] was 16000 nM.

With `Cc1ccc2[nH]ncc2c1Nc1ccnc(Nc2cccc(S(N)(=O)=O)c2)n1` the bioavailability [6] was 25%, the Vd [7] was 0.7 L/kg and the IC50 [2] was 69 nM. For the same molecule, the IC50 [3] was 220 nM, the IC50 [1] was 19 nM and the half-life [8] was 31.8 min. It also gave an AUC(0-t) [9] of 743 ng·h/mL, an IC50 [4] of 430 nM and an IC50 [5] of 620 nM. For the same molecule, the clearance [10] was 22.4 mL/min/kg and the AUC(0-t) [11] was 190 ng·h/mL.

With `Cc1ccc(NS(C)(=O)=O)cc1Nc1ccnc(Nc2cccc(C(N)=O)c2)n1` the IC50 [1] was 7700 nM.

With `NC(=O)c1cccc(Nc2nccc(Nc3cccc4nn[nH]c34)n2)c1` the IC50 [1] was 490 nM.

`NC(=O)c1cccc(Nc2nccc(Nc3cccc(O)c3)n2)c1` showed an IC50 [1] of 130 nM.

With `NC(=O)c1cccc(Nc2nccc(Nc3ccc4ncsc4c3)n2)c1` the IC50 [1] was 3000 nM.

For `NC(=O)c1cccc(Nc2nccc(Nc3cccc(F)c3)n2)c1`, the IC50 [1] was 3300 nM.

Work on `COc1cccc(Nc2ccnc(Nc3cccc(C(N)=O)c3)n2)c1` yielded an IC50 [1] of 2700 nM.

Molecule `Cc1ccc(Cl)cc1Nc1ccnc(Nc2cccc(C(N)=O)c2)n1` has an IC50 [1] of 380 nM.

`Cc1ccc(O)cc1Nc1ccnc(Nc2cccc(C(N)=O)c2)n1` showed an IC50 [12] of 14 nM, an IC50 [2] of 9 nM and an IC50 [3] of 2 nM. It also gave an IC50 [1] of 13 nM and an IC50 [4] of 3 nM.

`NC(=O)c1cccc(Nc2nccc(Nc3cccc4ncccc34)n2)c1` showed an IC50 [1] of 560 nM.

In the case of `Cc1ccc(F)cc1Nc1ccnc(Nc2cccc(C(N)=O)c2)n1`, the IC50 [1] is reported as 270 nM.

In the case of `CC(=O)N(C)c1cccc(Nc2ccnc(Nc3cccc(C(N)=O)c3)n2)c1`, the IC50 [1] is reported as 1800 nM.

With `NC(=O)c1cccc(Nc2nccc(Nc3ccc(F)cc3F)n2)c1` the IC50 [1] was 1100 nM.

For `Cc1ccc(O)cc1Nc1ccnc(Nc2cccc(S(N)(=O)=O)c2)n1`, the IC50 [3] was 0.4 nM, the IC50 [1] was 8.5 nM and the half-life [13] was 7.2 min. For the same molecule, the bioavailability [14] was < 1%, the clearance [15] was 65.5 mL/min/kg and the AUC(0-t) [16] was 2 ng·h/mL. The IC50 [4] was 1 nM, the IC50 [5] was 4 nM and the Vd [17] was 0.3 L/kg. The AUC(0-t) [18] was 635 ng·h/mL.

For `NC(=O)c1cccc(Nc2nccc(Nc3ccc4[nH]ncc4c3)n2)c1`, the IC50 [1] was 3000 nM.

Molecule `Cc1cccc(O)c1Nc1ccnc(Nc2cccc(C(N)=O)c2)n1` has an IC50 [1] of 100 nM.

Molecule `Cc1cc(O)cc(Nc2ccnc(Nc3cccc(C(N)=O)c3)n2)c1` has an IC50 [1] of 73 nM.

Work on `Cc1cc(O)ccc1Nc1ccnc(Nc2cccc(C(N)=O)c2)n1` yielded an IC50 [1] of 40 nM.

In the case of `Cc1ccc2c(cnn2C)c1Nc1ccnc(Nc2cccc(C(N)=O)c2)n1`, the IC50 [1] is reported as 2800 nM.

`CC(C)c1ccc(O)cc1Nc1ccnc(Nc2cccc(C(N)=O)c2)n1` gave an IC50 [1] of 880 nM.

Work on `Cn1ncc2ccc(Nc3ccnc(Nc4cccc(C(N)=O)c4)n3)cc21` yielded an IC50 [1] of 8200 nM.

Work on `COc1ccc(C)c(Nc2ccnc(Nc3cccc(C(N)=O)c3)n2)c1` yielded an IC50 [1] of 86 nM.

`Cc1ccc(Nc2ccnc(Nc3cccc(C(N)=O)c3)n2)c2cn[nH]c12` gave an IC50 [1] of 55 nM.

With `NC(=O)c1cccc(Nc2nccc(Nc3cc(O)ccc3Br)n2)c1` the IC50 [1] was 41 nM.

Molecule `Cc1ccc(C(=O)N(C)C)cc1Nc1ccnc(Nc2cccc(C(N)=O)c2)n1` has an IC50 [1] of 9300 nM.

For `NC(=O)c1cccc(Nc2nccc(Nc3cccc4cn[nH]c34)n2)c1`, the IC50 [1] was 1400 nM.

`Cc1ccc(Nc2ccnc(Nc3cccc(C(N)=O)c3)n2)cc1O` gave an IC50 [1] of 190 nM.
